Results published in ChEMBL document CHEMBL2146365, “Design and synthesis of EGFR dimerization inhibitors and evaluation of their potential in the treatment of psoriasis” (Bioorg Med Chem, 2012).
The source made the active and inactive calls. The rule behind the calls is not given here.

Tests used:
[1] = Growth inhibition of HPV-16 transformed human CCD-1106 cells after 72 hrs by MTT assay; format: functional; conditions: CCD-1106, 72 h
Outline: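 Cells were seeded at 10,000 cells/well in keratinocyte serum-free medium with L-glutamine, bovine pituitary extract and EGF, at 37 °C under 5% CO2, and attached overnight. Eight drug concentrations were run with six in-plate replicates, DMSO <1%, for 72 h. MTT (0.5 mg/ml) was added for 2 h, formazan was dissolved in 90% isopropanol/10% DMSO and A590 was read. Growth is expressed relative to the untreated control.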

[2] = Antioxidant activity in bovine brain assessed as inhibition of iron-ascorbate-induced lipid peroxidation by thiobarbituric acid test; format: functional, tissue-based, Bos taurus
Outline: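 Hit compounds were tested for inhibition of lipid peroxidation by the thiobarbituric acid (TBA) assay. Propyl gallate served as the standardizing positive control, tested at 100 µM.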

[3] = target: Epidermal growth factor receptor (Homo sapiens) (UniProt P00533); assay: Inhibition of EGFR-mediated ERK2 phosphorylation in HPV-16 transformed human CCD-1106 cells at 116.8 uM after 30 mins by densitometric analysis; format: cell-based
Outline: (§1)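 CCD-1106 cells were treated with compound for 30 min at 37 °C, then stimulated with EGF. Lysates were separated by SDS-PAGE, blotted to nitrocellulose and blocked in 3% BSA/NaTT. Blots were probed with p-ERK (E-4) or p-p38 (D-8) antibodies, detected by ECL and quantified by densitometry.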

[4] = target: Epidermal growth factor receptor (Homo sapiens) (UniProt P00533); assay: Inhibition of EGFR-mediated p38 phosphorylation in HPV-16 transformed human CCD-1106 cells at 116.8 uM after 30 mins by densitometric analysis; format: cell-based; outline: as §1
HaCaT [5] = assay: Cytotoxicity against human HaCaT cells assessed as cell viability after 6 hrs by MTT assay; format: functional; conditions: read-out: LD50 (the source's name)
Outline: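 Cells were plated at 10,000/well, attached overnight, and exposed 6 or 24 h to eight drug concentrations with six in-plate replicates (DMSO <1%). MTT (0.5 mg/ml in PBS) was added for 2 h at 37 °C, then dissolved in 90% isopropanol/10% DMSO, and A590 was read. Values were corrected against untreated controls. LD₅₀ is reported as mean ± S.E.M., n = 3.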

HaCaT [6] = assay: Induction of apoptosis in human HaCaT cells assessed as early phase apoptotic cells at 446 uM after 9 hrs by AnnexinV-FITC/propidium iodide based FACS flow cytometry; format: functional
Outline: (§2)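 HaCaT cells at 10^6 cells/ml were attached overnight and exposed to vehicle, 111.6, 223.2 or 446 µM for 9 h. Cells were then trypsinized, washed in ice-cold PBS and stained with Annexin V-FITC/PI. FACScan analysis used FL1/FL2, 10,000 events per sample, scatter gating, and quadrants set with single-stain controls. Runs were in triplicate and results are means of two experiments.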

HaCaT [7] = assay: Induction of apoptosis in human HaCaT cells assessed as late phase apoptotic/necrotic cells at 446 uM after 9 hrs by AnnexinV-FITC/propidium iodide based FACS flow cytometry; format: functional; outline: as §2
HaCaT [8] = assay: Induction of apoptosis in human HaCaT cells assessed as late phase apoptotic/necrotic cells at 223.2 uM after 9 hrs by AnnexinV-FITC/propidium iodide based FACS flow cytometry; format: functional; outline: as §2
HaCaT [9] = assay: Induction of apoptosis in human HaCaT cells assessed as activation of caspase 3/7 at 55.8 uM after 12 hrs; format: functional, cell-based
Outline: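 HaCaT cells were seeded at 10,000 cells/0.2 ml/well, attached overnight and exposed to compound (56–446 µM) for 12 h. Caspase-3/7 activity was measured with the Apo-ONE homogeneous kit, fluorescence 499/521 nm, in triplicate, with medium-only background wells. MTT viability was run in parallel. Results are means of two experiments, t-test against control.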

HaCaT [10] = assay: Induction of apoptosis in human HaCaT cells after 12 hrs by electron microscopy; format: functional, cell-based

Sequence of Epidermal growth factor receptor (Homo sapiens) (P00533 whole entry): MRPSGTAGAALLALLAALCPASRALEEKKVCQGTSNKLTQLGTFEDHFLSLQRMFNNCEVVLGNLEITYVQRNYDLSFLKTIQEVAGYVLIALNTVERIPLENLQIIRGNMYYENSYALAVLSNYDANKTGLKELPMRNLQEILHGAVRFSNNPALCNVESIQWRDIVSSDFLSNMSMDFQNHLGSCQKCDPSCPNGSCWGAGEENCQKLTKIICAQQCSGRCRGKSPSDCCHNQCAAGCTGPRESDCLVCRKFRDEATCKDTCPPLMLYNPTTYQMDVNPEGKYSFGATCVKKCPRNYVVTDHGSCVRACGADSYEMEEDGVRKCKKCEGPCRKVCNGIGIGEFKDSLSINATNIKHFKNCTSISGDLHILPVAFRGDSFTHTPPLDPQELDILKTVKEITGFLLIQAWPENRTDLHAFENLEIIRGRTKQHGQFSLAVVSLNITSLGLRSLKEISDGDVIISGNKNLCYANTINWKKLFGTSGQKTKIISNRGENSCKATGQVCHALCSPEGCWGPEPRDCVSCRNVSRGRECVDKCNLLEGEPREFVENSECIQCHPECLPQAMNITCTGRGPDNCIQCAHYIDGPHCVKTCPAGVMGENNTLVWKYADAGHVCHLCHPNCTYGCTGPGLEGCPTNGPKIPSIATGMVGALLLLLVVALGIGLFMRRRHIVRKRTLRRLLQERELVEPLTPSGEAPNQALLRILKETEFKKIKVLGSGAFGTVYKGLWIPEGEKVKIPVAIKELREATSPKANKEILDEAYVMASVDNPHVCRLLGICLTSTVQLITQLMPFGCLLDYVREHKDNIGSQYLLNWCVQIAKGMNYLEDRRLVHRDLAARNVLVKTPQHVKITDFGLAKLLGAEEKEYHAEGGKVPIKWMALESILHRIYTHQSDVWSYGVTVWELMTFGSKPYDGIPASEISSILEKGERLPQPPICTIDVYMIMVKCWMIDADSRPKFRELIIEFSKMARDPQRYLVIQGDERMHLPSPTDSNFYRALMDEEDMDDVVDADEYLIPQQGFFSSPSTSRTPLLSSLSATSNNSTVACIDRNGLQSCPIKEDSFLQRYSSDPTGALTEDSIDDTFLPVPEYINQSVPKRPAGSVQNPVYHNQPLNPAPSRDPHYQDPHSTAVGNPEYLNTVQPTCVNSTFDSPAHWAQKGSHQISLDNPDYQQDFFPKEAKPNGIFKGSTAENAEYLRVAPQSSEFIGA

## CCOc1cc(/C=N\Nc2nc3c(c(=O)n(C)c(=O)n3C)n2Cc2ccccc2)ccc1O
[1]; read-out: GI50
  GI50: 2.69 µM
[1]; read-out: pGI50 (converted)
  GI50: 2.69 µM
[2]
  IC50: 8 µM
[3]
  inhibition: 33%
[4]
  inhibition: 11%
HaCaT [5]
  CC50: 440 µM
HaCaT [6]
  Activity: 24%
HaCaT [7]
  Activity: 15%
HaCaT [8]
  Activity: 10%
HaCaT [9]
  Activity: Active
HaCaT [10]
  Activity: Active
